From ChEMBL document CHEMBL1125422, “Low molecular weight proteins as carriers for renal drug targeting. Preparation of drug-protein conjugates and drug-spacer derivatives and their catabolism in renal cortex homogenates and lysosomal lysates” (J Med Chem, 1992)
Square brackets hold non-standard residues; d marks the D form. Peptide text beside a SMILES is read from it. * marks the point of attachment. ξ: configuration not given here. βNA = c1ccc2cc(N*)ccc2c1; Cbz = O=C(OCc1ccccc1)*; ξP = O=C(O)C1CCCN1

How the values were obtained:
Rattus norvegicus [1] = species on record: Rattus norvegicus; test: (§1) Lysozyme-conjugated prodrugs: in vitro stability at pH 5; type: functional
Method in brief: (§2)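 Conjugate incubated 24 h in pH 5.0 buffer, pH 7.4 buffer, or plasma buffered at pH 7.4. Samples were deproteinized with ACN, MeOH or 2 N HCl, centrifuged, and analyzed by RP-HPLC against an internal standard. Release is % parent drug = parent/(parent + derivative) from IS-normalized peak-area ratios, mean of at least two separate incubations.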

Rattus norvegicus [2] = species on record: Rattus norvegicus; test: (§3) Lysozyme-conjugated prodrugs: in vitro stability at pH 7.4; type: functional; method in brief: as §2
Rattus norvegicus [3] = species on record: Rattus norvegicus; test: as §1; type: ADME; method in brief: as §2
Rattus norvegicus [4] = species on record: Rattus norvegicus; test: as §3; type: functional; method in brief: as §2; remark: listed apart in the source
Rattus norvegicus [5] = species on record: Rattus norvegicus; test: as §3; type: functional; method in brief: as §2; remark: listed apart in the source
Rattus norvegicus [6] = species on record: Rattus norvegicus; test: as §1; type: functional; method in brief: as §2; remark: listed apart in the source
Rattus norvegicus [7] = species on record: Rattus norvegicus; test: as §3; type: functional; method in brief: as §2; remark: listed apart in the source

Row | Compound | Drug release (Rattus norvegicus [3]) [%] | Drug release (Rattus norvegicus [1]) [%] | Drug release (Rattus norvegicus [2]) [%] | Drug release (Rattus norvegicus [4]) [%] | Drug release (Rattus norvegicus [5]) [%] | Drug release (Rattus norvegicus [6]) [%] | Drug release (Rattus norvegicus [7]) [%]
1 | CC(C)C[C@H](N)C(=O)Nc1nc(N)nc2nc(N)c(-c3ccccc3)nc12 | 0 | 0 | 0 | 0 | – | – | –
2 | COc1ccc2c(c1)c(CC(=O)NCCCC[C@H](NC(=O)OCc1ccccc1)C(=O)O)c(C)n2C(=O)c1ccc(Cl)cc1 | 0 | 0 | 0 | 0 | – | – | –
3 | CC(C)C[C@H](N)C(=O)Nc1nc2nc(N)nc(N)c2nc1-c1ccccc1 | 0 | <5 | <5 | 0 | – | – | –
4 | O=C(N[C@@H](Cc1ccccc1)C(=O)O)C1CCCN1C(=O)OCc1ccccc1 (some centres not stated) (Cbz-[ξP]-Phe-OH) | 0 | 100 | 100 | 0 | 100 | 100 | –
5 | COc1ccc2c(c1)c(CC(=O)N[C@@H](CCC(=O)O)C(=O)O)c(C)n2C(=O)c1ccc(Cl)cc1 | 0 | 0 | 0 | 0 | – | – | –
6 | CC(C)C[C@H](N)C(=O)Nc1nc(N)c2nc(-c3ccccc3)c(N)nc2n1 | 0 | <5 | <5 | 0 | – | – | –
7 | COc1ccc2c(c1)c(CC(=O)N[C@@H](Cc1ccc(O)cc1)C(=O)O)c(C)n2C(=O)c1ccc(Cl)cc1 | 0 | 0 | 0 | 0 | – | – | –
8 | O=C(O)CC[C@H](NC(=O)c1ccccc1)C(=O)O | 0 | 0 | 0 | 0 | – | – | –
9 | CC(C)C[C@H](N)C(=O)Nc1ccc2ccccc2c1 | 0 | 100 | 100 | 0 | 100 | 100 | –
10 | COc1ccc2cc(C(C)C(=O)N[C@@H](Cc3ccccc3)C(=O)O)ccc2c1 (some centres not stated) | 0 | 0 | 0 | 0 | – | – | –
11 | CC(C)C[C@H](NC(=O)c1ccccc1)C(=O)O | 0 | 0 | 0 | 0 | – | – | –
12 | COc1ccc2c(c1)c(CC(=O)N[C@@H](Cc1ccccc1)C(=O)O)c(C)n2C(=O)c1ccc(Cl)cc1 | 0 | 0 | 0 | 0 | – | – | –
13 | C[C@H](NC(=O)OCc1ccccc1)C(=O)N1CCC[C@H]1C(=O)N[C@@H](Cc1ccccc1)C(=O)O (Cbz-Ala-Pro-Phe-OH) | 0 | 0 | 96 | 0 | – | – | –
14 | COc1ccc2c(c1)c(CC(=O)N[C@@H](Cc1c[nH]c3ccccc13)C(=O)O)c(C)n2C(=O)c1ccc(Cl)cc1 | 0 | 0 | 0 | 0 | – | – | –
15 | COc1ccc2cc(C(C)C(=O)NCC(=O)O)ccc2c1 (configuration not stated) | 0 | 0 | 0 | 0 | – | – | –
16 | O=C(N[C@@H](Cc1c[nH]c2ccccc12)C(=O)O)c1ccccc1 | 0 | 0 | 0 | 0 | – | – | –
17 | COc1ccc2c(c1)c(CC(=O)N[C@@H](CC(C)C)C(=O)O)c(C)n2C(=O)c1ccc(Cl)cc1 | 0 | 0 | 0 | 0 | – | – | –
18 | COc1ccc2cc(C(C)C(=O)O[C@@H](C)C(=O)O)ccc2c1 (stereo in doubt) | 1.1 | 2 | – | 6.9 | – | 2 | 6.8

Continued, in another order:

Row | Drug release (Rattus norvegicus [3]) [%] | Compound | Drug release (Rattus norvegicus [1]) [%] | Drug release (Rattus norvegicus [2]) [%] | Drug release (Rattus norvegicus [4]) [%] | Drug release (Rattus norvegicus [5]) [%] | Drug release (Rattus norvegicus [6]) [%] | Drug release (Rattus norvegicus [7]) [%]
19 | 0 | COc1ccc2cc(C(C)C(=O)N[C@H](C(=O)O)C(C)C)ccc2c1 (some centres not stated) | 0 | 0 | 0 | – | – | –
20 | < 1 | COc1ccc2cc(C(C)C(=O)NC(Cc3ccc(O)cc3)C(=O)O)ccc2c1 (configuration not stated) | <1 | <1 | <1 | <1 | <1 | <1
21 | 0 | COc1ccc2cc(C(C)C(=O)N[C@@H](Cc3ccc(O)cc3)C(=O)NCC(=O)NCC(=O)O)ccc2c1 (stereo in doubt; 1p) | 0 | 0 | 0 | – | – | –
22 | 0 | COc1ccc2cc(C(C)C(=O)N[C@@H](Cc3c[nH]c4ccccc34)C(=O)O)ccc2c1 (some centres not stated) | 0 | 0 | 0 | – | – | –
23 | 0 | COc1ccc2cc(C(C)C(=O)N[C@@H](CCC(=O)O)C(=O)O)ccc2c1 (some centres not stated) | 0 | 0 | 0 | – | – | –
24 | 0 | NCC(=O)N[C@@H](Cc1ccccc1)C(=O)Nc1ccc2ccccc2c1 (H-Gly-Phe-βNA) | 100 | 100 | 0 | 100 | 100 | –
25 | 0 | COc1ccc2cc(C(C)C(=O)N[C@@H](CCCN=C(N)N)C(=O)O)ccc2c1 (some centres not stated) | 0 | 0 | 0 | – | – | –
26 | 0 | O=C(O)CNC(=O)c1ccccc1 [HIPPURIC ACID] | 0 | 0 | 0 | – | – | –
27 | 0 | COc1ccc2cc(C(C)C(=O)N[C@@H](CC(C)C)C(=O)O)ccc2c1 (some centres not stated) | 0 | 0 | 0 | – | – | –
28 | 0 | O=C(N[C@@H](Cc1ccc(O)cc1)C(=O)O)c1ccccc1 | 0 | 0 | 0 | – | – | –
29 | 0 | O=C(N[C@@H](Cc1ccccc1)C(=O)O)c1ccccc1 | 0 | 0 | 0 | – | – | –
30 | 0 | NCCCC[C@H](NC(=O)c1ccccc1)C(=O)O | 0 | 0 | 0 | – | – | –
31 | 0 | C[C@@H](NC(=O)C(Cc1ccccc1)NC(=O)OCc1ccccc1)C(=O)O (some centres not stated) | 100 | 100 | 0 | 100 | 100 | –
32 | 0 | COc1ccc2cc(C(C)C(=O)N[C@@H](CC(C)C)C(=O)NCC(=O)NCC(=O)O)ccc2c1 (stereo in doubt; 1o) | 0 | 0 | 0 | – | – | –
33 | 0 | COc1ccc2c(c1)c(CC(=O)NCC(=O)O)c(C)n2C(=O)c1ccc(Cl)cc1 | 0 | 0 | 0 | – | – | –
34 | 0 | COc1ccc2cc(C(C)C(=O)N[C@@H](Cc3ccc(O)cc3)C(=O)O)ccc2c1 (some centres not stated) | 0 | 0 | 0 | – | – | –
35 | 0 | N=C(N)NCCC[C@H](NC(=O)c1ccccc1)C(=O)O | 0 | 0 | 0 | – | – | –
